Results: ChEMBL document CHEMBL4689842, “EUbOPEN Chemogenomics Library wave 1” (2021)

Columns and labels:
Type in all cases: toxicity, cell-based
Fibroblast [1] = experiment: Incucyte cell viability with human fibroblast; details: 10 µM, compound concentration 10 uM; further: filed as whole numbers so only -1 and 0 and 1 occur
HEK-293T = experiment: Incucyte cell viability with HEK293T; details: human, 10 µM, compound concentration 10 uM; further: filed as whole numbers so only -1 and 0 and 1 occur
Fibroblast [2] = experiment: Multiplex assay against human fibroblast
In short: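 Values for tubulin, mitochondrial-mass and membrane-permeability phenotypes are per cents of cells with healthy nuclei. These cells were identified by CellPathfinder machine-learning gating of live cells that had been stained at seeding with Hoechst33342, BioTracker Green Microtubule Cytoskeleton Dye, MitoTracker Red and Annexin V Alexa Fluor 680 and imaged on a CQ1 microscope at 37°C and 5% CO2 after compound addition. The gating first set Hoechst high-intensity objects apart from normal cells, then split normal cells into healthy, pyknosed or fragmented nuclei, and pyknosed cells into mitotic or apoptotic.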

U2OS = experiment: Incucyte cell viability with U2OS; details: human, 10 µM, compound concentration 10 uM; further: filed as whole numbers so only -1 and 0 and 1 occur
[3] = 0 h, replicate number 1, timepoint 0 hours
[4] = 12 h, replicate number 2, timepoint 12 hours
[5] = 18 h, replicate number 1, timepoint 18 hours
[6] = 18 h, replicate number 2, timepoint 18 hours
[7] = 24 h, replicate number 1, timepoint 24 hours
[8] = 24 h, replicate number 2, timepoint 24 hours
[9] = 6 h, replicate number 1, timepoint 6 hours
[10] = 12 h, replicate number 1, timepoint 12 hours
[11] = 12 h, 1 µM, compound concentration 1 uM, replicate 1
[12] = 12 h, 1 µM, compound concentration 1 uM, replicate 2
[13] = 12 h, 10 µM, compound concentration 10 uM, replicate 1
[14] = 12 h, 10 µM, compound concentration 10 uM, replicate 2
[15] = 24 h, 1 µM, compound concentration 1 uM, replicate 1
[16] = 24 h, 1 µM, compound concentration 1 uM, replicate 2
[17] = 24 h, 10 µM, compound concentration 10 uM, replicate 1
[18] = 24 h, 10 µM, compound concentration 10 uM, replicate 2
[19] = 48 h, 1 µM, compound concentration 1 uM, replicate 1
[20] = 48 h, 1 µM, compound concentration 1 uM, replicate 2
[21] = 48 h, 10 µM, compound concentration 10 uM, replicate 1
[22] = 48 h, 10 µM, compound concentration 10 uM, replicate 2

Structure (SMILES): CC(/C=C1\SC(=S)N(CCCC(=O)Nc2ccc(C(=O)O)c(O)c2)C1=O)=C\c1ccccc1
- Growth Rate (Fibroblast [1]; [3]): 0
- Growth Rate (Fibroblast [1]; 6 h, replicate number 2, timepoint 6 hours): 0
- Growth Rate (Fibroblast [1]; [4]): 0
- Growth Rate (Fibroblast [1]; [5]): 1
- Growth Rate (Fibroblast [1]; [6]): 0
- Growth Rate (Fibroblast [1]; [7]): 1
- Growth Rate (Fibroblast [1]; [8]): 0
- Growth Rate (HEK-293T; [3]): 0
- Growth Rate (HEK-293T; [9]): 1
- Growth Rate (HEK-293T; [10]): 0
- Growth Rate (HEK-293T; [4]): 1
- Growth Rate (HEK-293T; [5]): 0
- Growth Rate (HEK-293T; [6]): 1
- Growth Rate (HEK-293T; [7]): 0
- Growth Rate (HEK-293T; [8]): 1
- Population Apoptotic (%) (Fibroblast [2]; [11]): 59%
- Population Fragmented Nuclei (%) (Fibroblast [2]; [11]): 22%
- Population Healthy Nuclei (%) (Fibroblast [2]; [11]): 47%
- Population Hoechst High Intensity Objects (%) (Fibroblast [2]; [11]): 11%
- Population Membrane Permeable-Phenotype (%) (Fibroblast [2]; [11]): 31%
- Population Mitochondria Different-Phenotype (%) (Fibroblast [2]; [11]): 4%
- Population Mitotic Cells (%) (Fibroblast [2]; [11]): 40%
- Population Normal (%) (Fibroblast [2]; [11]): 88%
- Population Pyknosed Nuclei (%) (Fibroblast [2]; [11]): 29%
- Population Tubulin-Different-Phenotype (%) (Fibroblast [2]; [11]): 38%
- Total Cell Count (Fibroblast [2]; [11]): 167
- Population Apoptotic (%) (Fibroblast [2]; [12]): 33%
- Population Fragmented Nuclei (%) (Fibroblast [2]; [12]): 10%
- Population Healthy Nuclei (%) (Fibroblast [2]; [12]): 81%
- Population Hoechst High Intensity Objects (%) (Fibroblast [2]; [12]): 6%
- Population Membrane Permeable-Phenotype (%) (Fibroblast [2]; [12]): 7%
- Population Mitochondria Different-Phenotype (%) (Fibroblast [2]; [12]): 7%
- Population Mitotic Cells (%) (Fibroblast [2]; [12]): 66%
- Population Normal (%) (Fibroblast [2]; [12]): 93%
- Population Pyknosed Nuclei (%) (Fibroblast [2]; [12]): 7%
- Population Tubulin-Different-Phenotype (%) (Fibroblast [2]; [12]): 7%
- Total Cell Count (Fibroblast [2]; [12]): 65
- Population Apoptotic (%) (Fibroblast [2]; [13]): 62%
- Population Fragmented Nuclei (%) (Fibroblast [2]; [13]): 32%
- Population Healthy Nuclei (%) (Fibroblast [2]; [13]): 48%
- Population Hoechst High Intensity Objects (%) (Fibroblast [2]; [13]): 61%
- Population Membrane Permeable-Phenotype (%) (Fibroblast [2]; [13]): 40%
- Population Mitochondria Different-Phenotype (%) (Fibroblast [2]; [13]): 9%
- Population Mitotic Cells (%) (Fibroblast [2]; [13]): 37%
- Population Normal (%) (Fibroblast [2]; [13]): 38%
- Population Pyknosed Nuclei (%) (Fibroblast [2]; [13]): 18%
- Population Tubulin-Different-Phenotype (%) (Fibroblast [2]; [13]): 54%
- Total Cell Count (Fibroblast [2]; [13]): 331
- Population Apoptotic (%) (Fibroblast [2]; [14]): 44%
- Population Fragmented Nuclei (%) (Fibroblast [2]; [14]): 17%
- Population Healthy Nuclei (%) (Fibroblast [2]; [14]): 72%
- Population Hoechst High Intensity Objects (%) (Fibroblast [2]; [14]): 7%
- Population Membrane Permeable-Phenotype (%) (Fibroblast [2]; [14]): 6%
- Population Mitochondria Different-Phenotype (%) (Fibroblast [2]; [14]): 6%
- Population Mitotic Cells (%) (Fibroblast [2]; [14]): 55%
- Population Normal (%) (Fibroblast [2]; [14]): 92%
- Population Pyknosed Nuclei (%) (Fibroblast [2]; [14]): 10%
- Population Tubulin-Different-Phenotype (%) (Fibroblast [2]; [14]): 9%
- Total Cell Count (Fibroblast [2]; [14]): 88
- Population Apoptotic (%) (Fibroblast [2]; [15]): 54%
- Population Fragmented Nuclei (%) (Fibroblast [2]; [15]): 23%
- Population Healthy Nuclei (%) (Fibroblast [2]; [15]): 50%
- Population Hoechst High Intensity Objects (%) (Fibroblast [2]; [15]): 7%
- Population Membrane Permeable-Phenotype (%) (Fibroblast [2]; [15]): 29%
- Population Mitochondria Different-Phenotype (%) (Fibroblast [2]; [15]): 1%
- Population Mitotic Cells (%) (Fibroblast [2]; [15]): 45%
- Population Normal (%) (Fibroblast [2]; [15]): 92%
- Population Pyknosed Nuclei (%) (Fibroblast [2]; [15]): 25%
- Population Tubulin-Different-Phenotype (%) (Fibroblast [2]; [15]): 37%
- Total Cell Count (Fibroblast [2]; [15]): 155
- Population Fragmented Nuclei (%) (Fibroblast [2]; [16]): 12%
- Population Healthy Nuclei (%) (Fibroblast [2]; [16]): 76%
- Population Hoechst High Intensity Objects (%) (Fibroblast [2]; [16]): 6%
- Population Membrane Permeable-Phenotype (%) (Fibroblast [2]; [16]): 4%
- Population Mitochondria Different-Phenotype (%) (Fibroblast [2]; [16]): 10%
- Population Normal (%) (Fibroblast [2]; [16]): 93%
- Population Pyknosed Nuclei (%) (Fibroblast [2]; [16]): 10%
- Population Tubulin-Different-Phenotype (%) (Fibroblast [2]; [16]): 12%
- Total Cell Count (Fibroblast [2]; [16]): 64
- Population Apoptotic (%) (Fibroblast [2]; [17]): 53%
- Population Fragmented Nuclei (%) (Fibroblast [2]; [17]): 32%
- Population Healthy Nuclei (%) (Fibroblast [2]; [17]): 45%
- Population Hoechst High Intensity Objects (%) (Fibroblast [2]; [17]): 57%
- Population Membrane Permeable-Phenotype (%) (Fibroblast [2]; [17]): 44%
- Population Mitochondria Different-Phenotype (%) (Fibroblast [2]; [17]): 6%
- Population Mitotic Cells (%) (Fibroblast [2]; [17]): 46%
- Population Normal (%) (Fibroblast [2]; [17]): 42%
- Population Pyknosed Nuclei (%) (Fibroblast [2]; [17]): 22%
- Population Tubulin-Different-Phenotype (%) (Fibroblast [2]; [17]): 44%
- Total Cell Count (Fibroblast [2]; [17]): 326
- Population Apoptotic (%) (Fibroblast [2]; [18]): 44%
- Population Fragmented Nuclei (%) (Fibroblast [2]; [18]): 9%
- Population Healthy Nuclei (%) (Fibroblast [2]; [18]): 83%
- Population Hoechst High Intensity Objects (%) (Fibroblast [2]; [18]): 4%
- Population Membrane Permeable-Phenotype (%) (Fibroblast [2]; [18]): 5%
- Population Mitochondria Different-Phenotype (%) (Fibroblast [2]; [18]): 14%
- Population Mitotic Cells (%) (Fibroblast [2]; [18]): 55%
- Population Normal (%) (Fibroblast [2]; [18]): 95%
- Population Pyknosed Nuclei (%) (Fibroblast [2]; [18]): 7%
- Population Tubulin-Different-Phenotype (%) (Fibroblast [2]; [18]): 14%
- Total Cell Count (Fibroblast [2]; [18]): 115
- Population Apoptotic (%) (Fibroblast [2]; [19]): 62%
- Population Fragmented Nuclei (%) (Fibroblast [2]; [19]): 34%
- Population Healthy Nuclei (%) (Fibroblast [2]; [19]): 52%
- Population Hoechst High Intensity Objects (%) (Fibroblast [2]; [19]): 14%
- Population Membrane Permeable-Phenotype (%) (Fibroblast [2]; [19]): 30%
- Population Mitochondria Different-Phenotype (%) (Fibroblast [2]; [19]): 3%
- Population Mitotic Cells (%) (Fibroblast [2]; [19]): 37%
- Population Normal (%) (Fibroblast [2]; [19]): 85%
- Population Pyknosed Nuclei (%) (Fibroblast [2]; [19]): 12%
- Population Tubulin-Different-Phenotype (%) (Fibroblast [2]; [19]): 33%
- Total Cell Count (Fibroblast [2]; [19]): 146
- Population Apoptotic (%) (Fibroblast [2]; [20]): 100%
- Population Fragmented Nuclei (%) (Fibroblast [2]; [20]): 15%
- Population Healthy Nuclei (%) (Fibroblast [2]; [20]): 81%
- Population Hoechst High Intensity Objects (%) (Fibroblast [2]; [20]): 12%
- Population Membrane Permeable-Phenotype (%) (Fibroblast [2]; [20]): 18%
- Population Mitochondria Different-Phenotype (%) (Fibroblast [2]; [20]): 1%
- Population Mitotic Cells (%) (Fibroblast [2]; [20]): 0%
- Population Normal (%) (Fibroblast [2]; [20]): 87%
- Population Pyknosed Nuclei (%) (Fibroblast [2]; [20]): 2%
- Population Tubulin-Different-Phenotype (%) (Fibroblast [2]; [20]): 35%
- Total Cell Count (Fibroblast [2]; [20]): 127
- Population Apoptotic (%) (Fibroblast [2]; [21]): 69%
- Population Fragmented Nuclei (%) (Fibroblast [2]; [21]): 49%
- Population Healthy Nuclei (%) (Fibroblast [2]; [21]): 40%
- Population Hoechst High Intensity Objects (%) (Fibroblast [2]; [21]): 55%
- Population Membrane Permeable-Phenotype (%) (Fibroblast [2]; [21]): 37%
- Population Mitochondria Different-Phenotype (%) (Fibroblast [2]; [21]): 13%
- Population Mitotic Cells (%) (Fibroblast [2]; [21]): 30%
- Population Normal (%) (Fibroblast [2]; [21]): 44%
- Population Pyknosed Nuclei (%) (Fibroblast [2]; [21]): 9%
- Population Tubulin-Different-Phenotype (%) (Fibroblast [2]; [21]): 54%
- Total Cell Count (Fibroblast [2]; [21]): 297
- Population Apoptotic (%) (Fibroblast [2]; [22]): 33%
- Population Fragmented Nuclei (%) (Fibroblast [2]; [22]): 23%
- Population Healthy Nuclei (%) (Fibroblast [2]; [22]): 72%
- Population Hoechst High Intensity Objects (%) (Fibroblast [2]; [22]): 12%
- Population Membrane Permeable-Phenotype (%) (Fibroblast [2]; [22]): 14%
- Population Mitochondria Different-Phenotype (%) (Fibroblast [2]; [22]): 4%
- Population Mitotic Cells (%) (Fibroblast [2]; [22]): 66%
- Population Normal (%) (Fibroblast [2]; [22]): 87%
- Population Pyknosed Nuclei (%) (Fibroblast [2]; [22]): 4%
- Population Tubulin-Different-Phenotype (%) (Fibroblast [2]; [22]): 38%
- Total Cell Count (Fibroblast [2]; [22]): 74
- Growth Rate (U2OS; [3]): 0
- Growth Rate (U2OS; [9]): 0
- Growth Rate (U2OS; [10]): 1
- Growth Rate (U2OS; [5]): 1
- Growth Rate (U2OS; [7]): 1
